Results as given in PubChem BioAssay AID588629 (Broad Institute, 2011).
Results filed as inconclusive are left out. The source made the active and inactive calls.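 The calls were made as follows: active = every test run called active, with signal falling and half-effect dose at or below the top valid dose; inconclusive = test runs give conflicting calls; inactive = all test runs inactive.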

Biological target: cAMP-dependent protein kinase catalytic subunit alpha (Homo sapiens) (UniProt P17612)
Experiment: inhibition of human PKA kinase activity – biochemical, Caliper mobility shift, dry powder samples, set 2, dose response (AID 588629)
Details: Recombinant PKA, peptide phosphorylation
Procedure, shortened: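 Times: Kinase reaction with compound, 1 h at room temperature | Material: His-tagged PKA catalytic domain | Quantity: 1.5 nM PKA | Read-out basis: % conversion and IC50 | Buffer or medium: MOPS pH 7 with Mg2+ | Signal: Microfluidic electrophoresis, EDTA-stopped endpoint | Reagent: Fluorescent Peptide 21 at 3 µM plus 12 µM ATP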

| Structure (SMILES) | IC50 [µM] |
| --- | --- |
| O=C(Nc1ccccc1-c1nc2ccccc2[nH]c1=O)c1cc2ccccc2s1 | 6.73 |
| O=C(Nc1ccccc1-c1nc2cc(Cl)c(Cl)cc2[nH]c1=O)c1cccs1 | 4.88 |
| COc1cc(/C=C2\SC(=Nc3ccccc3Cl)NC2=O)ccc1O | 3.66 |
| COc1cc(/C=C2\SC(=NCc3ccccc3)NC2=O)ccc1O | 2.9 |

Same assay, conditions: Recombinant PKA, peptide phosphorylation, at 10 µM (top of the series)

| Structure (SMILES) | % substrate conversion (lower = inhibition) |
| --- | --- |
| O=C(Nc1ccc(F)cc1-c1nc2ccccc2[nH]c1=O)c1cccs1 | inactive |
| COc1ccccc1N=C1NC(=O)/C(=C/c2ccc3c(c2)OC(F)(F)O3)S1 | inactive |
| COc1ccccc1N=C1NC(=O)/C(=C/c2ccc3c(c2)OCCO3)S1 | inactive |
| COc1ccccc1N=C1NC(=O)/C(=C/c2ccc(C(C)C)cc2)S1 | inactive |
| COc1ccccc1N=C1NC(=O)CS1 | inactive |
| COc1ccccc1N=C1NC(=O)/C(=C/c2ccccc2Cl)S1 | inactive |
| O=C(Nc1ccccc1-c1nc2ccccc2[nH]c1=O)c1cccs1 | inactive |
| COc1ccccc1Nc1nc(O)c(/C=c2/ccc3c(c2)C=CN=3)s1 | inactive |
| O=C(Nc1cc(Cl)ccc1-c1nc2ccccc2[nH]c1=O)c1cccs1 | inactive |
| COc1ccccc1N=C1NC(=O)/C(=C/c2ccc(Cl)c(Cl)c2)S1 | inactive |
| COc1ccccc1N=C1NC(=O)/C(=C/C2CCCCC2)S1 | inactive |
| COc1ccccc1N=C1NC(=O)/C(=C/c2cnn(C)c2)S1 | inactive |
| COc1ccccc1N=C1NC(=O)/C(=C/c2ccc(F)c(F)c2)S1 | inactive |
| COc1cc(/C=C2\SC(=NC(C)C)NC2=O)ccc1O | inactive |
| O=C(Nc1ccccc1-c1nc2ccccc2[nH]c1=O)c1ccccn1 | inactive |
| O=C1NC(=NCc2ccccc2)S/C1=C/c1ccc(O)cc1 | inactive |
| O=C(Nc1ccccc1-c1nc2ccccc2[nH]c1=O)C1CCCCC1 | inactive |
| COc1ccccc1N=C1NC(=O)/C(=C/c2ccccc2)S1 | inactive |
| COc1cc(/C=C2\SC(=Nc3ccccc3F)NC2=O)ccc1O | inactive |
| COc1ccccc1N=C1NC(=O)/C(=C/c2ccncc2)S1 | inactive |
| COc1ccccc1Nc1nc(O)c(/C=C2/C=c3ccccc3=N2)s1 | inactive |
| O=C(Nc1ccccc1-c1nc2cc(F)c(F)cc2[nH]c1=O)c1cccs1 | inactive |
| O=C(Nc1ccccc1-c1nc2ccccc2[nH]c1=O)c1cccc(F)c1 | inactive |

| Structure (SMILES) | % substrate conversion (lower = inhibition) |
| --- | --- |
| COc1ccccc1N=C1NC(=O)/C(=C/c2cccc(F)c2)S1 | inactive |
| COc1cccc(/C=C2\SC(=Nc3ccccc3OC)NC2=O)c1 | inactive |
| O=C(Nc1cc(F)ccc1-c1nc2ccccc2[nH]c1=O)c1cccs1 | inactive |
| COc1ccccc1N=C1NC(=O)/C(=C/c2ccc(-c3cccnc3)cc2)S1 | inactive |
| COc1ccccc1N=C1NC(=O)/C(=C/c2ccc(Cl)cc2)S1 | inactive |
| Nc1ccccc1-c1nc2ccccc2[nH]c1=O | inactive |
| COc1ccccc1N=C1NC(=O)/C(=C/c2ccc(F)cc2)S1 | inactive |
| COc1ccccc1N=C1NC(=O)/C(=C/c2ccc(OC)c(OC)c2)S1 | inactive |
| COc1ccccc1N=C1NC(=O)/C(=C/c2ccc(OC(F)(F)F)cc2)S1 | inactive |
| COc1ccccc1N=C1NC(=O)/C(=C/c2ccccn2)S1 | inactive |
| COc1ccc(/C=C2\SC(=Nc3ccccc3OC)NC2=O)c(O)c1 | inactive |
| COc1ccccc1N=C1NC(=O)/C(=C/c2cc(C)on2)S1 | inactive |
| O=c1[nH]c2ccccc2nc1-c1ccccc1NCc1cccs1 | inactive |
| O=C(Nc1ccc(OC(F)(F)F)cc1-c1nc2ccccc2[nH]c1=O)c1cccs1 | inactive |
| COc1cc(/C=C2\SC(=NC(C)(C)C)NC2=O)ccc1O | inactive |
| COc1ccccc1N=C1NC(=O)/C(=C/c2ccc(C)cc2)S1 | inactive |
| COc1ccccc1N=C1NC(=O)/C(=C/c2cccnc2)S1 | inactive |
| O=C(Nc1ccc(Cl)cc1-c1nc2ccccc2[nH]c1=O)c1cccs1 | inactive |
| COc1cc(/C=C2\SC(=Nc3ccc(F)cc3)NC2=O)ccc1O | inactive |
| CC(C)c1ccc(NC(=O)c2cccs2)c(-c2nc3ccccc3[nH]c2=O)c1 | inactive |
| COc1cc(/C=C2/SC(=Nc3ccc(O)cc3)NC2=O)ccc1O | inactive |
| COc1cc(/C=C2\SC(=Nc3ccncc3)NC2=O)ccc1O | inactive |
| O=C(Nc1ccccc1-c1nc2ccccc2[nH]c1=O)c1cccnc1 | inactive |

| Structure (SMILES) | % substrate conversion (lower = inhibition) |
| --- | --- |
| COc1ccccc1/C=C1\SC(=Nc2ccccc2OC)NC1=O | inactive |
| COc1ccccc1N=C1NC(=O)/C(=C/c2cccn2C)S1 | inactive |
| COc1cc(/C=C2\SC(N)=NC2=O)ccc1O | inactive |
| COc1ccccc1N=C1NC(=O)/C(=C/c2cccc(Cl)c2)S1 | inactive |
| COc1ccccc1N=C1NC(=O)/C(=C/c2ccc(O)cc2)S1 | inactive |
| COc1cc(/C=C2\SC(=Nc3ccc(Cl)cc3)NC2=O)ccc1O | inactive |
| COc1ccc(N=C2NC(=O)/C(=C/c3ccc(O)c(OC)c3)S2)cc1 | inactive |
| COc1cc(/C=C2\SC(=Nc3cccc(F)c3)NC2=O)ccc1O | inactive |
| O=C(Nc1ccccc1-c1nc2ccccc2[nH]c1=O)c1ccncc1 | inactive |
| O=C(Nc1ccccc1-c1nc2ccccc2[nH]c1=O)c1ccc(F)cc1 | inactive |
| COc1ccc(-n2ncc3cnc(Nc4ccc(N5CCN(C)CC5)c(OC)c4)nc32)cc1 | inactive |
| COc1ccc(/C=C2\SC(=Nc3ccccc3OC)NC2=O)cc1 | inactive |
| COc1ccccc1N=C1NC(=O)/C(=C/C(C)C)S1 | inactive |
| COc1ccc(C(=O)Nc2ccccc2-c2nc3ccccc3[nH]c2=O)cc1 | inactive |
| COc1ccccc1N=C1NC(=O)/C(=C/c2ccc(C#N)cc2)S1 | inactive |
| COc1ccccc1N=C1NC(=O)/C(=C/c2ccccc2F)S1 | inactive |
| COc1cc(/C=C2\SC(=Nc3cccnc3)NC2=O)ccc1O | inactive |
| COc1cc(/C=C2\SC(=Nc3ccccc3OC)NC2=O)ccc1O | inactive |
| COc1ccccc1N=C1NC(=O)/C(=C/c2nc(C)cs2)S1 | inactive |
| COc1ccccc1N=C1NC(=O)/C(=C/c2ccc3c(c2)OCO3)S1 | inactive |
| COc1ccccc1N=C1NC(=O)/C(=C/c2cc(Cl)cc(Cl)c2O)S1 | inactive |
| COc1cc(/C=C2\SC(=Nc3ccccc3OC)NC2=O)ccc1F | inactive |
